# The source made the active and inactive calls. No cut-off for these calls is given here.
# Legend:
# [1] = target: T1, Androgen receptor (Homo sapiens) (UniProt P10275); experiment: Effect on human Gal4-fused AR at 10 uM by luciferase reporter gene assay
# T1 sequence (whole entry): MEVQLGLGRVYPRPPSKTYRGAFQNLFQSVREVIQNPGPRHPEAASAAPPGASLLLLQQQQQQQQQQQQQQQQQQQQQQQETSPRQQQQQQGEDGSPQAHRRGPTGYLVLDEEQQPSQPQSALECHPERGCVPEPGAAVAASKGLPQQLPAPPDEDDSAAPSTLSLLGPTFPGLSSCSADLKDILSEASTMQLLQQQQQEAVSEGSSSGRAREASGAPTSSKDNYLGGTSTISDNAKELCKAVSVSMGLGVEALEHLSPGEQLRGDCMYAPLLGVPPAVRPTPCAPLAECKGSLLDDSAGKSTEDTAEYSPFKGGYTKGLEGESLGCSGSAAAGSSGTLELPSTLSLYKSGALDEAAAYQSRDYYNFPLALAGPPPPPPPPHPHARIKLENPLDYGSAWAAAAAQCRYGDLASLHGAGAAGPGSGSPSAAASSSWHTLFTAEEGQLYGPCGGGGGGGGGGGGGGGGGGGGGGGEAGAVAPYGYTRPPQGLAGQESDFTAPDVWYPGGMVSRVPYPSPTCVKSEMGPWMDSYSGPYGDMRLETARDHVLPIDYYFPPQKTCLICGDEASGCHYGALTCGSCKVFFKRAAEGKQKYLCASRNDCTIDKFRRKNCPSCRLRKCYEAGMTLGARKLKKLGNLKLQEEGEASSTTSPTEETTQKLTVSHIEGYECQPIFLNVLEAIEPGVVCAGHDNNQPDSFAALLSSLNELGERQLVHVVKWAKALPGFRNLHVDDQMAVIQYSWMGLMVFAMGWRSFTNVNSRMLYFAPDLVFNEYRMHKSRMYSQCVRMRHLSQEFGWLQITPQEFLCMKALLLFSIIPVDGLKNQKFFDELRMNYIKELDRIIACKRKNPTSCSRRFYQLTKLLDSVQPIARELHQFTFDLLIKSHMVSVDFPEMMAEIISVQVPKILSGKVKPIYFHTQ
# [2] = target: T2, Mineralocorticoid receptor (Homo sapiens) (UniProt P08235); experiment: Effect on human Gal4-fused MCR at 10 uM by luciferase reporter gene assay
# T2 sequence (whole entry): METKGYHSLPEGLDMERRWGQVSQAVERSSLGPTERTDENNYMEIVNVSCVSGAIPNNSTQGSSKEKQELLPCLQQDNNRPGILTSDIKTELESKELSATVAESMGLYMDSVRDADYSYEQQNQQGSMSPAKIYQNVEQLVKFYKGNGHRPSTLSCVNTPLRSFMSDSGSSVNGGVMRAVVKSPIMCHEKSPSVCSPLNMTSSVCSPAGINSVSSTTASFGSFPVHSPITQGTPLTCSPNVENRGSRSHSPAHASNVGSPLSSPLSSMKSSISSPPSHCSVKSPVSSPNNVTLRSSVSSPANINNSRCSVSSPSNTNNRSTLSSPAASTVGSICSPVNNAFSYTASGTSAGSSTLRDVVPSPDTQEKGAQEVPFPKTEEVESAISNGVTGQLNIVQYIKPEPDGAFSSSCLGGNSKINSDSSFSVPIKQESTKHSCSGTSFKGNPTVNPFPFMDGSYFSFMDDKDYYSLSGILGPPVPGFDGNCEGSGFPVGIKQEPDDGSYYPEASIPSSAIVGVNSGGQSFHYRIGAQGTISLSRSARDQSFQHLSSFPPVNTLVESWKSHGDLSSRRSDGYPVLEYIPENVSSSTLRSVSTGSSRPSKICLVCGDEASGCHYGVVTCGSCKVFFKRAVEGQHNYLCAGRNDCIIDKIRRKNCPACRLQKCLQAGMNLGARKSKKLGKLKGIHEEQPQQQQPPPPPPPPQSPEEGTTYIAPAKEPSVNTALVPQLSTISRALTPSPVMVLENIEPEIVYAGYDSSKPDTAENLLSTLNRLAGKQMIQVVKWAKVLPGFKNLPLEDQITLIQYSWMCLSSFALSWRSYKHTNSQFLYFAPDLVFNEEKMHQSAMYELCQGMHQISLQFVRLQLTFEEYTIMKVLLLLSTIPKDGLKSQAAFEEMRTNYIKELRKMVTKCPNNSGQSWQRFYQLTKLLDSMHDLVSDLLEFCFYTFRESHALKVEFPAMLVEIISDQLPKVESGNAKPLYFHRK
# [3] = Cytotoxicity against african green monkey CV1 cells by MTT assay; type: cell-based; details: Chlorocebus aethiops, CV-1
# Summary of the method: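 CV-1 cells, viability read by MTT; each experiment repeated more than three times.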
# [4] = target: T3, Bile acid receptor (Homo sapiens) (UniProt Q96RI1); experiment: Binding affinity to human FXR ligand binding domain cell free system assessed as release of co-activator peptide SRC-1 after 1 hr by surface plasmon resonance method
# T3 sequence (whole entry): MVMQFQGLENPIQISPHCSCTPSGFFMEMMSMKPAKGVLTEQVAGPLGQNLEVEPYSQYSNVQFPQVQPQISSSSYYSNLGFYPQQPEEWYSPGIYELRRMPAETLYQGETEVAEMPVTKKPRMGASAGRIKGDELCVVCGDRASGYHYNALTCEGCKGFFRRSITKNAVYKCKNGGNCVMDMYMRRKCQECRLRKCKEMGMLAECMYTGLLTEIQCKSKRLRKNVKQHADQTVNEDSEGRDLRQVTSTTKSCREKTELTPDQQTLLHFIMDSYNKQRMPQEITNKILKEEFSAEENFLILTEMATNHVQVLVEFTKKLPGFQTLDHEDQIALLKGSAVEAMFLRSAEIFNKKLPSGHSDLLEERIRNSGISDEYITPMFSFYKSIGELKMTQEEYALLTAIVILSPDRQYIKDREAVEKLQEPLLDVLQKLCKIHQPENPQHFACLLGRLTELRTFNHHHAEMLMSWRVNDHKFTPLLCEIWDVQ
# Summary of the method: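 BIAcore SPR: hFXR LBD (4 µM) preincubated 1 h with compound plus 50 µM CDCA, then injected over a sensor chip bearing immobilized SRC-1 co-activator peptide; co-activator peptide binding to the LBD monitored.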
# [5] = target: T4, Retinoic acid receptor alpha (Homo sapiens) (UniProt P10276); experiment: Effect on human Gal4-fused RAR alpha at 10 uM by luciferase reporter gene assay
# T4 sequence (whole entry): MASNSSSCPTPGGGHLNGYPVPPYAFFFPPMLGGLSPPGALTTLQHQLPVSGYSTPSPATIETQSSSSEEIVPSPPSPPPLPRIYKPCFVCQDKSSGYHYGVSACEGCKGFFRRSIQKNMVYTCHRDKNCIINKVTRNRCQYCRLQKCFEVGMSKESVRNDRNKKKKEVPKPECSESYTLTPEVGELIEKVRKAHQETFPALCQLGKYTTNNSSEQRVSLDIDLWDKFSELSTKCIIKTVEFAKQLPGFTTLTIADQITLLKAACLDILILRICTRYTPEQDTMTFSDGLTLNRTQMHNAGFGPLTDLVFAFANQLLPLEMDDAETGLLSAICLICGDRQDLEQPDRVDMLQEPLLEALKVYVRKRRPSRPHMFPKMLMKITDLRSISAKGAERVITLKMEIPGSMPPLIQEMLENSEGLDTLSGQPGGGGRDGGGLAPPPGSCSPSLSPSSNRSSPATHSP
Structure (SMILES),Activity [1],Activity [2],IC50 [3] [µM],Activity [4],Activity [5]
CC(C)=CCCC1=C[C@@H](C/C(C)=C/CC[C@]2(C)C=Cc3cc(O)cc(C)c3O2)OC1=O [2'-EPI-TUBERATOLIDE B],inactive,inactive,30,Active,inactive
CC(C)=CCC/C(=C/CC/C(C)=C/CC[C@]1(C)C=Cc2cc(O)cc(C)c2O1)C(=O)O [(R)-SARGACHROMENOL],inactive,inactive,45,Active,inactive
CC(C)=CCC/C(=C/CC/C(C)=C/CC[C@@]1(C)C=Cc2cc(O)cc(C)c2O1)C(=O)O [(S)-SARGACHROMENOL],inactive,inactive,56,Active,inactive
CC(=O)CC/C=C(\C)C[C@@H]1C=C(CCC=C(C)C)C(=O)O1 [TUBERATOLIDE A],inactive,inactive,> 100,Active,inactive
CC(C)=CCCC1=C[C@@H](C/C(C)=C/CC[C@@]2(C)C=Cc3cc(O)cc(C)c3O2)OC1=O [TUBERATOLIDE B],inactive,inactive,31,Active,inactive
CC(C)=CCCC1=C[C@@H](C/C(C)=C/CC/C(C)=C/CC2=CC(=O)C=C(C)C2=O)OC1=O [YEZOQUINOLIDE],inactive,inactive,50,Active,inactive

# Source: ChEMBL document CHEMBL1667725, “Tuberatolides, potent FXR antagonists from the Korean marine tunicate Botryllus tuberatus” (J Nat Prod, 2011)
